Active and inactive are the calls of the source. No cut-off for these calls is given here.
Assays:
[1] = target: Tyrosyl-DNA phosphodiesterase 1 (Homo sapiens, UniProt Q9NUW8); experiment: Inhibition of recombinant TDP1(unknown origin) using 5'-[32P]-single stranded N14Y DNA oligonucleotide after 15 mins by […]
In short: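 A 5′-32P-labeled single-stranded oligonucleotide with 3′ phosphotyrosine (N14Y) was incubated with 5 pM recombinant TDP1 for 15 min at room temperature. Loss of the N14P product band on the gel marks inhibition.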

[2] = target: T1, DNA topoisomerase 1 (Homo sapiens) (UniProt P11387); experiment: Inhibition of human recombinant topoisomerase 1-mediated 117 bp DNA cleavage by agarose gel electrophoresis; conditions: in the assay text read “denaturing PAGE” for “agarose gel electrophoresis”
T1 sequence (whole entry): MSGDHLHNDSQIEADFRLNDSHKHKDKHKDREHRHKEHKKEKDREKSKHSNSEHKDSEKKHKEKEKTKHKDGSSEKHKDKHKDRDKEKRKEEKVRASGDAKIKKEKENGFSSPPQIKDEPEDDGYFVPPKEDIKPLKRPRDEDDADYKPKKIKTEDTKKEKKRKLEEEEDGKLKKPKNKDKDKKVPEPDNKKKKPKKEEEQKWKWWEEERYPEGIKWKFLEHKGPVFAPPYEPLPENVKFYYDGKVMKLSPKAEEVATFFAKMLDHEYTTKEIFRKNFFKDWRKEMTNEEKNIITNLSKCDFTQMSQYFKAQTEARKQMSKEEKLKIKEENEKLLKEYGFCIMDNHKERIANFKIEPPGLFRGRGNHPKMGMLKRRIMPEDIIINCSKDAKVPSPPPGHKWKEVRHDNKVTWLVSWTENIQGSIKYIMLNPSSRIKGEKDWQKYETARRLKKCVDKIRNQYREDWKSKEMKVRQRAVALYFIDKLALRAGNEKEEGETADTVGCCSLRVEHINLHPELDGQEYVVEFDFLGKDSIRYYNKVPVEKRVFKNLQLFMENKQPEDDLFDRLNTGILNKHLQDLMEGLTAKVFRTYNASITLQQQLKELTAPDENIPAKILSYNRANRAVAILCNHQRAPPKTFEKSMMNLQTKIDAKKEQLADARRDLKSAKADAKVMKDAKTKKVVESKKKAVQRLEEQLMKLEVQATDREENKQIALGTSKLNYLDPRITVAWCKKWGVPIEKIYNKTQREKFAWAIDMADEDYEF
In short: (§1)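 Human recombinant Top1 was purified from baculovirus. Compound was tested at 0.1, 1, 10 and 100 μM for 20 min at 25 °C. Reactions were stopped with SDS (0.5% final) and run on 20% denaturing PAGE with phosphoimager read-out. Activity was graded semiquantitatively.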

[3] = Growth inhibition of human OVCAR3 cells after 48 hrs by SRB assay; format: functional; conditions: OVCAR-3, 48 h
In short: (§2)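 NCI60 screen. Cells were exposed to 100, 10, 1, 0.1 and 0.01 μM for 48 h, then stained with sulforhodamine B and read by optical density. Percent growth relative to control was plotted against log concentration. […] Where a standard error is given, values are the mean of two determinations.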

SN12C = experiment: Growth inhibition of human SN12C cells after 48 hrs by SRB assay; format: functional; in short: as §2
HOP-62 = experiment: Growth inhibition of human HOP62 cells after 48 hrs by SRB assay; format: functional; conditions: HOP-62, 48 h; in short: as §2
HCT-116 = experiment: Growth inhibition of human HCT116 cells after 48 hrs by SRB assay; format: functional; conditions: HCT-116, 48 h; in short: as §2
[4] = Growth inhibition of human UACC62 cells after 48 hrs by SRB assay; format: functional; conditions: UACC-62, 48 h; in short: as §2
DU-145 = experiment: Growth inhibition of human DU145 cells after 48 hrs by SRB assay; format: functional; conditions: DU-145, 48 h; in short: as §2
[5] = target: T1, DNA topoisomerase 1 (Homo sapiens); experiment: Inhibition of human recombinant topoisomerase 1-mediated 117 bp DNA cleavage at 0.1 to 100 uM by agarose gel electrophoresis; conditions: in the assay text read “denaturing PAGE” for “agarose gel electrophoresis”; in short: as §1
[6] = Growth inhibition of human SF539 cells after 48 hrs by SRB assay; format: functional; conditions: SF-539, 48 h; in short: as §2
MCF7 = experiment: Growth inhibition of human MCF7 cells after 48 hrs by SRB assay; format: functional; conditions: MCF7, 48 h; in short: as §2

Tyrosyl-DNA phosphodiesterase 1, sequence (Q9NUW8 whole entry): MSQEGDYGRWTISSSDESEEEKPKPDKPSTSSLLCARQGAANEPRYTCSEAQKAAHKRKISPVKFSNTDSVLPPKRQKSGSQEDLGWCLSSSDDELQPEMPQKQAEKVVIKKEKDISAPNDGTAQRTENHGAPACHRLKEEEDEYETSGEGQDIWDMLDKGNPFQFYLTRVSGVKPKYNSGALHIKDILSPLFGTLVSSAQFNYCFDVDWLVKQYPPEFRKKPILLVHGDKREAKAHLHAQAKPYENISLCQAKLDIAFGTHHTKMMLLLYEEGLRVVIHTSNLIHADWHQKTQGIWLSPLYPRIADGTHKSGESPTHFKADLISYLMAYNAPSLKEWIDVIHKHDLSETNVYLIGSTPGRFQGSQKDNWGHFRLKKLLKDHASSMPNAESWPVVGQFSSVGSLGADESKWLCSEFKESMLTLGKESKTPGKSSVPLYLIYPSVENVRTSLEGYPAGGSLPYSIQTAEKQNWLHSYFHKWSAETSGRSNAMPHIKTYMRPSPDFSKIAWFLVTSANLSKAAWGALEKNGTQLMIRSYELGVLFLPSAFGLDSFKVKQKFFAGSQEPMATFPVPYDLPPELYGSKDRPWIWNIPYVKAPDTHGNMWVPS

| SMILES | IC50 [1] [µM] | inhibition [2] | GI50 (HCT-116) [µM] | GI50 (DU-145) [µM] | inhibition [5] | inhibition [1] | GI50 (MCF7) [µM] | GI50 [3] [µM] | GI50 (SN12C) [µM] | GI50 (HOP-62) [µM] | GI50 [4] [µM] | GI50 [6] [µM] |
| --- | --- | --- | --- | --- | --- | --- | --- | --- | --- | --- | --- | --- |
| COc1cc2c(=O)n(CCCN3CCOCC3)c3c(c2cc1OCC(=O)NN)C(O)c1cc2c(cc1-3)OCO2 (configuration not stated) | > 111 | inactive | – | – | – | – | – | – | – | – | – | – |
| COc1cc2c3c(n(CCCNCCO)c(=O)c2cc1OC)-c1cc2c(cc1C3=O)OCO2 [LMP-744] | – | – | – | – | – | – | – | – | – | – | – | 0.04 |
| COc1cc2c(=O)n(CCCN3CCOCC3)c3c(c2cc1O)C(=O)c1cc2c(cc1-3)OCO2 | – | Active | 0.39 | 0.3 | – | – | 0.1 | 0.9 | 0.2 | 0.3 | 0.3 | 0.3 |
| CCNCCCOc1cc2c3c(n(CCCN4CCOCC4)c(=O)c2cc1OC)-c1cc2c(cc1C3=O)OCO2 | – | – | – | – | Active | Dose-dependent effect | – | – | – | – | – | – |
| COc1cc2c(=O)n(CCCN3CCOCC3)c3c(c2cc1OCCCN1CCCCC1)C(=O)c1cc2c(cc1-3)OCO2 | – | – | 1.1 | 0.2 | Active | Dose-dependent effect | 0.04 | 5.4 | 0.4 | 0.3 | 9.6 | 0.03 |
| COC(=O)COc1cc2c3c(n(CCCN4CCOCC4)c(=O)c2cc1OC)-c1cc2c(cc1C3=O)OCO2 | > 111 | Active | 1.1 | 0.9 | – | – | 0.4 | 5.8 | 0.8 | 0.1 | 1 | 0.1 |
| COc1cc2c(=O)n(CCCN3CCOCC3)c3c(c2cc1OCCCN1CCCC1)C(=O)c1cc2c(cc1-3)OCO2 | – | – | – | 0.04 | Active | – | 0.1 | 1.2 | – | – | 0.3 | 0.2 |

More lines, main results first:

| IC50 [1] [µM] | inhibition [2] | GI50 (HCT-116) [µM] | GI50 (DU-145) [µM] | inhibition [5] | inhibition [1] | GI50 (MCF7) [µM] | SMILES | GI50 [3] [µM] | GI50 (SN12C) [µM] | GI50 (HOP-62) [µM] | GI50 [4] [µM] | GI50 [6] [µM] |
| --- | --- | --- | --- | --- | --- | --- | --- | --- | --- | --- | --- | --- |
| – | – | 35 | 37 | – | – | – | COc1cc2c3c(n(C)c(=O)c2cc1OC)-c1cc2c(cc1C3=O)OCO2 | 73 | 68 | 1.3 | 4.2 | – |
| > 111 | – | – | – | Active | Dose-dependent effect | – | COc1cc2c(=O)n(CCCN3CCOCC3)c3c(c2cc1OCCCN1CCN(C)CC1)C(=O)c1cc2c(cc1-3)OCO2 | – | – | – | – | – |
| – | inactive | – | 0.3 | – | – | – | COc1cc2c(=O)n(CCCN3CCOCC3)c3c(c2cc1OCCCN)C(=O)c1cc2c(cc1-3)OCO2 | 0.4 | 0.3 | 0.3 | 0.3 | 0.2 |
| > 111 | inactive | – | < 0.01 | – | – | < 0.01 | C=CCOc1cc2c3c(n(CCCN4CCOCC4)c(=O)c2cc1OC)-c1cc2c(cc1C3=O)OCO2 | 0.3 | < 0.01 | < 0.01 | < 0.01 | 0.01 |
| – | – | – | – | Active | Dose-dependent effect | – | COc1cc2c(=O)n(CCCN3CCOCC3)c3c(c2cc1OCCCN(C)C)C(=O)c1cc2c(cc1-3)OCO2 | – | – | – | – | – |
| > 111 | Active | 0.1 | 0.02 | – | – | 0.02 | COc1cc2c(=O)n(CCCN3CCOCC3)c3c(c2cc1OCCCN1CCOCC1)C(=O)c1cc2c(cc1-3)OCO2 | 0.7 | 0.1 | 0.03 | 0.2 | 0.1 |

Reference: ChEMBL document CHEMBL3259672, “Design, synthesis, and biological evaluation of O-2-modified indenoisoquinolines as dual topoisomerase I-tyrosyl-DNA phosphodiesterase I inhibitors” (J Med Chem, 2014)
